According to ChEMBL document CHEMBL3871264, “Design of a novel thiophene inhibitor of 15-lipoxygenase-1 with both anti-inflammatory and neuroprotective properties” (Eur J Med Chem, 2016):
Active and inactive are the calls of the source. The rule behind the calls is not given here.

Tests used:
[1] = molecular target: T1, Polyunsaturated fatty acid lipoxygenase ALOX15 (Mus musculus) (UniProt P39654); experiment: Inhibition of 15-LOX-1 in C57bl/6 mouse precision-cut lung slices assessed as reduction in LPS-stimulated iNOS mRNA expression level at 50 uM incubated for 20 hrs followed by LPS stimulation for 4 hrs in presence of linoleic acid by RT-qPCR analysis
T1 sequence (whole entry): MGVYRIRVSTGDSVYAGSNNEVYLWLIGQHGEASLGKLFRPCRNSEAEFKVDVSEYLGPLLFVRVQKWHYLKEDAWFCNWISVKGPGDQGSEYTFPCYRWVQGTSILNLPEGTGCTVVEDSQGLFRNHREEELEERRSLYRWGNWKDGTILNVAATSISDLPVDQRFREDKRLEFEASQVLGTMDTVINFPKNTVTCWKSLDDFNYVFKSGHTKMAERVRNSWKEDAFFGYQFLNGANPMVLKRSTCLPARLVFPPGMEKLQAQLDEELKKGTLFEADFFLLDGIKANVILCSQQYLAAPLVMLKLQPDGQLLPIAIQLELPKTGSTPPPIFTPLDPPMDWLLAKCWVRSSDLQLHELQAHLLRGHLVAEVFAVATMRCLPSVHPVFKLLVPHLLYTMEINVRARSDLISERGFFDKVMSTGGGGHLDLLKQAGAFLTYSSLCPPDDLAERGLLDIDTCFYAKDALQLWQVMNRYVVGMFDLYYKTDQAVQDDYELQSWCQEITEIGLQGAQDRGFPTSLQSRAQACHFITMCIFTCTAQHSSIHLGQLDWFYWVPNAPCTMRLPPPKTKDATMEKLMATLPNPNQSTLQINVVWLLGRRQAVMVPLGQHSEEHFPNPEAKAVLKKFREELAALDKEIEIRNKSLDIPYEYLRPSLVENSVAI
Method in brief: (§1)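 Lung slices, 250 μm, were cut from agarose-filled lungs of male C57bl/6 mice aged 8-10 weeks and cultured at 37 °C in 5% CO2 in supplemented DMEM, 3 slices per well. Inhibitor was given for 20 h with 10 μM linoleic acid. For the last 4 h, 10 ng/ml LPS plus 10 ng/ml IFNγ were added. Read-out was RT-qPCR (10 ng cDNA, GAPDH assay included), in duplicate or triplicate wells, as fold change versus LPS/linoleic acid control, with 4-6 independent experiments.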

[2] = molecular target: T2, Polyunsaturated fatty acid lipoxygenase ALOX15 (Homo sapiens, UniProt P16050); experiment: Inhibition of human 15-LOX-1 assessed as reduction in conversion of linoleic acid to 13(S)-HpODE incubated for 10 mins followed by linoleic acid addition by UV-absorbance analysis
T2 sequence (P16050 whole entry): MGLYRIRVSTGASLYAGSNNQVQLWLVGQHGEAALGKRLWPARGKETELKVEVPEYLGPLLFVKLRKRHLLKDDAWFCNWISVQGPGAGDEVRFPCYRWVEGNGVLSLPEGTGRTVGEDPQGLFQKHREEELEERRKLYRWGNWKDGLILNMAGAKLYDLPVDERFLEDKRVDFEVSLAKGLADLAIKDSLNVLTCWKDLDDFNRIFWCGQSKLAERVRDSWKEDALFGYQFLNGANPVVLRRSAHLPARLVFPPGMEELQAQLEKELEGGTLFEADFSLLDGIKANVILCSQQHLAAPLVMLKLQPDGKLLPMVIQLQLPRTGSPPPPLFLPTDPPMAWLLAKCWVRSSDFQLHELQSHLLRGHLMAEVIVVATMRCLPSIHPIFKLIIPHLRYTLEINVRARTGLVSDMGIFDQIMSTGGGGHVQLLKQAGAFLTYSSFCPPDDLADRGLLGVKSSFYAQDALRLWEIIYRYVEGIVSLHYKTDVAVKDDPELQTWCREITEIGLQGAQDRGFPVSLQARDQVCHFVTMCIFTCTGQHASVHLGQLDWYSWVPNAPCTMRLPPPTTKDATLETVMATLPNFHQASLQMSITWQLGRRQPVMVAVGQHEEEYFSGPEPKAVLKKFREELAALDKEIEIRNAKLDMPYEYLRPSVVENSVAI

[3] = molecular target: T1, Polyunsaturated fatty acid lipoxygenase ALOX15 (Mus musculus); experiment: Inhibition of 15-LOX-1 in C57bl/6 mouse precision-cut lung slices assessed as reduction in LPS-stimulated IL-1beta mRNA expression level at 50 uM incubated for 20 hrs followed by LPS stimulation for 4 hrs in presence of linoleic acid by RT-qPCR analysis; method in brief: as §1
[4] = molecular target: T1, Polyunsaturated fatty acid lipoxygenase ALOX15 (Mus musculus); experiment: Inhibition of 15-LOX-1 in C57bl/6 mouse precision-cut lung slices assessed as reduction in LPS-stimulated IL-12b mRNA expression level at 5 uM incubated for 20 hrs followed by LPS stimulation for 4 hrs in presence of linoleic acid by RT-qPCR analysis; method in brief: as §1
[5] = molecular target: T1, Polyunsaturated fatty acid lipoxygenase ALOX15 (Mus musculus); experiment: Inhibition of 15-LOX-1 in mouse HT22 cells assessed as inhibition of glutamate-induced superoxide production in mitochondria at 10 uM incubated for 14 to 16 hrs by mitoSOX staining based FACS analysis; conditions: HT-22
Method in brief: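 HT-22 cells were seeded at 5x10^4 per well and incubated overnight. They were then given 4 mM glutamate with or without 10 µM inhibitor or 1 µM PD146176 for 14-16 h. Cells were stained with MitoSOX at 2.5 µM final for 30 min at 37 °C, and fluorescence intensity was measured by flow cytometry (488 nm excitation). At least 3 experiments were run, each in triplicate.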

[6] = molecular target: T1, Polyunsaturated fatty acid lipoxygenase ALOX15 (Mus musculus); experiment: Inhibition of 15-LOX-1 in C57bl/6 mouse precision-cut lung slices assessed as reduction in LPS-stimulated IL-12b mRNA expression level at 50 uM incubated for 20 hrs followed by LPS stimulation for 4 hrs in presence of linoleic acid by RT-qPCR analysis; method in brief: as §1
[7] = molecular target: T3, Polyunsaturated fatty acid lipoxygenase ALOX15 (Homo sapiens) (UniProt P16050); experiment: Competitive inhibition of human 15-LOX-1 assessed as apparent Vmax at 15 uM by Lineweaver-Burk plot analysis (reference value: 1.6 +/- 0.2 10^-4abs/s)
T3 sequence (whole entry): T2 sequence (P16050 whole entry)
Method in brief: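 Purified enzyme activity was read as UV absorbance at 234 nm of the product formed from linoleic acid substrate, in 96-well format. Substrate-dependence runs were done with and without inhibitor. Apparent Km and Vmax were derived from Lineweaver-Burk plots.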

[8] = molecular target: T1, Polyunsaturated fatty acid lipoxygenase ALOX15 (Mus musculus); experiment: Inhibition of 15-LOX-1 in mouse HT22 cells assessed as protection against glutamate-induced cell impedance at 10 uM incubated up to 8 hrs following glutamate challenge measured up to 20 hrs by real time cell viability assay; type: cell-based; conditions: HT-22
Method in brief: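 HT-22 cells were seeded at 8x10^3 per well, incubated overnight, then given 4 mM glutamate. Inhibitor was either co-applied (1-20 µM; PD146176 at 1 µM) or added at 10 µM 2, 4, 6 or 8 h after glutamate. Impedance was recorded in real time for 16-20 h, with cell index normalized just before glutamate addition.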

Mus musculus = species on record: Mus musculus; experiment: Toxicity in C57bl/6 mouse precision-cut lung slices assessed as decrease in tissue viability up to 50 uM after 20 hrs in presence of linoleic acid by lactate dehydrogenase release assay; type: organism-based; conditions: in vivo
Method in brief: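 Mouse lung slices were cultured with inhibitor and 10 μM linoleic acid for 20 h at 37 °C. LDH released into the medium was measured by automated analyzer.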

[9] = molecular target: T1, Polyunsaturated fatty acid lipoxygenase ALOX15 (Mus musculus); experiment: Inhibition of 15-LOX-1 in C57bl/6 mouse precision-cut lung slices assessed as reduction in LPS-stimulated IL-8 mRNA expression level at 50 uM incubated for 20 hrs followed by LPS stimulation for 4 hrs in presence of linoleic acid by RT-qPCR analysis; method in brief: as §1

inhibition [1]: 50%
IC50 [2]: 12.4 µM
inhibition [3]: 50%
inhibition [4]: Active
inhibition [5]: Active
inhibition [6]: 50%
Vmax(app) [7]: 1.6 ×10⁻⁴ abs/s
inhibition [9]: 50%
SMILES: CCCCNC(=O)c1cc(-c2ccccc2)sc1N
inhibition [8]: Active
Activity (Mus musculus): Non-Toxic
